Results from ChEMBL document CHEMBL4354843, “Structure-Based Design of a Potent and Selective Covalent Inhibitor for SRC Kinase That Targets a P-Loop Cysteine” (J Med Chem, 2020).

Tests used:
[1] = system: Receptor-type tyrosine-protein kinase FLT3 (Homo sapiens), P36888 [R834Q]; assay: Binding affinity to human partial length FLT3 R834Q mutant (V592 to Y969 residues) expressed in mammalian expression system assessed as residual binding level at 1 uM by Kinomescan method relative to control
How it was run: (§1)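 KinomeScan active site-directed competition binding panel (468 kinases), compound tested at 1 μM. Result expressed as remaining kinase signal versus DMSO control (percent of control).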

[2] = target: Calcium/calmodulin-dependent protein kinase type 1D (Homo sapiens) (UniProt Q8IU85); assay: Binding affinity to wild-type human partial length CAMK1D (M1 to K299 residues) expressed in bacterial expression system assessed as residual binding level at 1 uM by Kinomescan method relative to control
Sequence of Calcium/calmodulin-dependent protein kinase type 1D (Homo sapiens) (Q8IU85 whole entry, looked up, the tested form may be a part, canonical isoform): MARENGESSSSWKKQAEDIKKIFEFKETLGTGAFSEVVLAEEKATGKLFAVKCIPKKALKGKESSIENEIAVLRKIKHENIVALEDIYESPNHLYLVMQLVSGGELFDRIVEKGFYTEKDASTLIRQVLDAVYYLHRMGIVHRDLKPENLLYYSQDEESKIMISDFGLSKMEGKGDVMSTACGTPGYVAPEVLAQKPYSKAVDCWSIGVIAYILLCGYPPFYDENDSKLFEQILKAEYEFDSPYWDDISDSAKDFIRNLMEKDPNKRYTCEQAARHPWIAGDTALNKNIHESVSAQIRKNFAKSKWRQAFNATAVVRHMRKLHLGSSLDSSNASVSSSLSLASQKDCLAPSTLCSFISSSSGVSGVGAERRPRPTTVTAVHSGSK

[3] = target: Casein kinase I isoform alpha (Homo sapiens) (UniProt P48729); assay: Binding affinity to wild-type human partial length CSNK1A1 (M1 to L450 residues) expressed in mammalian expression system assessed as residual binding level at 1 uM by Kinomescan method relative to control
Sequence of Casein kinase I isoform alpha (Homo sapiens) (P48729 2-337 limits assumed): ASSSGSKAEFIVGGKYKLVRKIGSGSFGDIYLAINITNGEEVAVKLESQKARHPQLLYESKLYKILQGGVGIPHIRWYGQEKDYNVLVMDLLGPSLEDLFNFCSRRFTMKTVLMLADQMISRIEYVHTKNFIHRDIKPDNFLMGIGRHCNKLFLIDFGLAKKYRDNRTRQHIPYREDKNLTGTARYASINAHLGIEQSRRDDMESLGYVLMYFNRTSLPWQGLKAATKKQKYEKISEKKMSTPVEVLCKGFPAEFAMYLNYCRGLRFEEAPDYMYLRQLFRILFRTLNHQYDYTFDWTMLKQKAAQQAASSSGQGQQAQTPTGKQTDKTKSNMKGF
How it was run: (§2)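 Active-site-directed competition binding panel of 468 kinases (KinomeScan), compound at 1 μM. The read-out is kinase remaining bound, given as a percentage of the DMSO control. […]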

[4] = target: Receptor-interacting serine/threonine-protein kinase 4 (Homo sapiens) (UniProt P57078); assay: Binding affinity to wild-type human partial length RIPK4 (M1 to V303 residues) expressed in mammalian expression system assessed as residual binding level at 1 uM by Kinomescan method relative to control
[5] = target: Serine/threonine-protein kinase TBK1 (Homo sapiens) (UniProt Q9UHD2); assay: Binding affinity to wild-type human full length TBK1 (M1 to L729 residues) expressed in mammalian expression system assessed as residual binding level at 1 uM by Kinomescan method relative to control
Sequence of Serine/threonine-protein kinase TBK1 (Homo sapiens) (Q9UHD2 whole entry, the tested form may be a part): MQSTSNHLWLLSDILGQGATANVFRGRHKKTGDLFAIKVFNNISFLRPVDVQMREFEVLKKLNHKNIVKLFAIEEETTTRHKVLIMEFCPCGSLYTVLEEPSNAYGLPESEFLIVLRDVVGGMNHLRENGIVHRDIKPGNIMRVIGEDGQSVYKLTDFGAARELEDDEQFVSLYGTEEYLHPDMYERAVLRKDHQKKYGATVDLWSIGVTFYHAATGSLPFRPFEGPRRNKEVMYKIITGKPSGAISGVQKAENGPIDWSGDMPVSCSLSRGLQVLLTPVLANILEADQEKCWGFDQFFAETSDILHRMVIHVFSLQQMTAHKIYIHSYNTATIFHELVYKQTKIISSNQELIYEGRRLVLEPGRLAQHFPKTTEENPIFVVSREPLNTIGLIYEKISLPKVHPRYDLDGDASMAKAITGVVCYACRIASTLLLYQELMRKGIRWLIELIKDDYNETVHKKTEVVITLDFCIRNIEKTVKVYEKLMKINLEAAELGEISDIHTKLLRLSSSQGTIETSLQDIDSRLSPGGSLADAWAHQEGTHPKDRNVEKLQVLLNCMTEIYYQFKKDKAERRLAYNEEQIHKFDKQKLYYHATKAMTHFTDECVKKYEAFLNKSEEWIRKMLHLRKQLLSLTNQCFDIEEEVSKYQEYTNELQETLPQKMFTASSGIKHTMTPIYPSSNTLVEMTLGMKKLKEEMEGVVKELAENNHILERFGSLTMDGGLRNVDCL
How it was run: (§3)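 KinomeScan, an active site-directed competition binding panel of 468 kinases. The test compound was at 1 μM. The readout is remaining kinase binding as a percentage of the DMSO control. Scores above 35% were treated as weak binding and not listed.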

[6] = target: Calcium/calmodulin-dependent protein kinase type II subunit gamma (Homo sapiens) (UniProt Q13555); assay: Binding affinity to wild-type human partial length CAMK2G (R9 to A303 residues) expressed in bacterial expression system assessed as residual binding level at 1 uM by Kinomescan method relative to control
[7] = target: STE20-like serine/threonine-protein kinase (Homo sapiens) (UniProt Q9H2G2); assay: Binding affinity to wild-type human partial length SLK (S14 to A307 residues) expressed in bacterial expression system assessed as residual binding level at 1 uM by Kinomescan method relative to control
[8] = target: Serine/threonine-protein kinase SIK3 (Homo sapiens) (UniProt Q9Y2K2); assay: Binding affinity to wild-type human partial length QSK (A90 to L395 residues) expressed in mammalian expression system assessed as residual binding level at 1 uM by Kinomescan method relative to control; how it was run: as §2
[9] = target: Cyclin-dependent kinase 9 (Homo sapiens) (UniProt P50750); assay: Binding affinity to wild-type human full length CDK9 (M1 to F372 residues) expressed in bacterial expression system assessed as residual binding level at 1 uM by Kinomescan method relative to control
Sequence of Cyclin-dependent kinase 9 (Homo sapiens) (P50750 whole entry, the tested form may be a part): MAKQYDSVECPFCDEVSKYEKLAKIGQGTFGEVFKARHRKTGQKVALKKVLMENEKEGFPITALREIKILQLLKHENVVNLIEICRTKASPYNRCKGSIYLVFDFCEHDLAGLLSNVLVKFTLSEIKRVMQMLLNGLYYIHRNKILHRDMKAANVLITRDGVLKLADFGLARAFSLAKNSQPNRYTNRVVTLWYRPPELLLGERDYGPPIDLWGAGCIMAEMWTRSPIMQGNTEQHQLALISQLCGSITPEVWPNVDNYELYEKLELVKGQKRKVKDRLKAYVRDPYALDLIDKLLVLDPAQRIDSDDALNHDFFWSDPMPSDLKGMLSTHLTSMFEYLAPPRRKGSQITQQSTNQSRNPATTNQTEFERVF
How it was run: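 Active-site-directed KinomeScan competition binding panel covering 468 kinases, compound tested at 1 μM. Each readout is the kinase signal remaining with compound, expressed as a percentage of the DMSO control. […]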

[10] = target: BDNF/NT-3 growth factors receptor (Homo sapiens) (UniProt Q16620); assay: Binding affinity to wild-type human partial length TRKB (Q547 to G838 residues) expressed in mammalian expression system assessed as residual binding level at 1 uM by Kinomescan method relative to control
[11] = target: Serine/threonine-protein kinase Nek10 (Homo sapiens) (UniProt Q6ZWH5); assay: Binding affinity to wild-type human partial length NEK10 (L488 to R809 residues) expressed in mammalian expression system assessed as residual binding level at 1 uM by Kinomescan method relative to control
[12] = target: Tyrosine-protein kinase receptor Tie-1 (Homo sapiens) (UniProt P35590); assay: Binding affinity to wild-type human partial length TIE1 (T819 to A1138 residues) expressed in bacterial expression system assessed as residual binding level at 1 uM by Kinomescan method relative to control
How it was run: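 Active site-directed competition binding panel (KinomeScan, 468 kinases). Test compound at 1 μM. Read-out is kinase binding remaining versus DMSO control, expressed as percent of control. Scores above 35% are treated as weak binding.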

[13] = target: Platelet-derived growth factor receptor alpha (Homo sapiens) (UniProt P16234); assay: Binding affinity to wild-type human partial length PDGFRA (V575 to D1002 residues) expressed in mammalian expression system assessed as residual binding level at 1 uM by Kinomescan method relative to control; how it was run: as §2
Sequence of Platelet-derived growth factor receptor alpha (Homo sapiens) (P16234 whole entry, the tested form may be a part): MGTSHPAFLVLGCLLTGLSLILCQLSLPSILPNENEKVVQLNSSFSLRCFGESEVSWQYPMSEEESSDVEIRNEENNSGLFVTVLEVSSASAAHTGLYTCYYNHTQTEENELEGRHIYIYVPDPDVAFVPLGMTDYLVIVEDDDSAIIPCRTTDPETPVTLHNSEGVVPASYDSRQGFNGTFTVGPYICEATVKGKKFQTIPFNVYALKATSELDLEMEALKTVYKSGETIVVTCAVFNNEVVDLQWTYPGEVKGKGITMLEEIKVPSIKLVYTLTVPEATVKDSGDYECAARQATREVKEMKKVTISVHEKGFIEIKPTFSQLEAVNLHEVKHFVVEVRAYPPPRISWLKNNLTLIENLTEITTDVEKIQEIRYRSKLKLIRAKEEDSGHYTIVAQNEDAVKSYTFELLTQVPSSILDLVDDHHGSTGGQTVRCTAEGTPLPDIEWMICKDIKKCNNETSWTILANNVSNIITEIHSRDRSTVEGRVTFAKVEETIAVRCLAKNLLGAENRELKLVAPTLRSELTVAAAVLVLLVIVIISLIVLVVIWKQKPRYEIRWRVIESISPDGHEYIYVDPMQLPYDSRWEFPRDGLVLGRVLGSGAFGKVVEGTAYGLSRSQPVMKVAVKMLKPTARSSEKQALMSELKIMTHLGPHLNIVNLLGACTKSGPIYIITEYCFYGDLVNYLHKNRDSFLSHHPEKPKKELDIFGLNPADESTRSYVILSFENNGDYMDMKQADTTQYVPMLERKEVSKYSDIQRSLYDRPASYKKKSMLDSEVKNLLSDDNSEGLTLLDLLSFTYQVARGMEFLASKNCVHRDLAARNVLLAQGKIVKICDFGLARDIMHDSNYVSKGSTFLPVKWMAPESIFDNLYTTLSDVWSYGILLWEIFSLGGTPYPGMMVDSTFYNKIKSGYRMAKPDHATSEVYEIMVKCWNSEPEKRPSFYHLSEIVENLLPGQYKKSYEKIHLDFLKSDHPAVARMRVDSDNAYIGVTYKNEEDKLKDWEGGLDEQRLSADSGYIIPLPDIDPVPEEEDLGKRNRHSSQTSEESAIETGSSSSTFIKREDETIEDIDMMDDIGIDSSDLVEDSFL

[14] = target: Proto-oncogene tyrosine-protein kinase ROS (Homo sapiens) (UniProt P08922); assay: Binding affinity to wild-type human partial length ROS1 (A1921 to N2240 residues) expressed in bacterial expression system assessed as residual binding level at 1 uM by Kinomescan method relative to control
[15] = target: Dual specificity mitogen-activated protein kinase kinase 3 (Homo sapiens) (UniProt P46734); assay: Binding affinity to wild-type human full length MEK3 (M1 to S318 residues) expressed in mammalian expression system assessed as residual binding level at 1 uM by Kinomescan method relative to control; how it was run: as §3
[16] = target: TRAF2 and NCK-interacting protein kinase (Homo sapiens) (UniProt Q9UKE5); assay: Binding affinity to wild-type human partial length TNIK (D4 to K311 residues) expressed in bacterial expression system assessed as residual binding level at 1 uM by Kinomescan method relative to control
Sequence of TRAF2 and NCK-interacting protein kinase (Homo sapiens) (Q9UKE5 whole entry, looked up, the tested form may be a part): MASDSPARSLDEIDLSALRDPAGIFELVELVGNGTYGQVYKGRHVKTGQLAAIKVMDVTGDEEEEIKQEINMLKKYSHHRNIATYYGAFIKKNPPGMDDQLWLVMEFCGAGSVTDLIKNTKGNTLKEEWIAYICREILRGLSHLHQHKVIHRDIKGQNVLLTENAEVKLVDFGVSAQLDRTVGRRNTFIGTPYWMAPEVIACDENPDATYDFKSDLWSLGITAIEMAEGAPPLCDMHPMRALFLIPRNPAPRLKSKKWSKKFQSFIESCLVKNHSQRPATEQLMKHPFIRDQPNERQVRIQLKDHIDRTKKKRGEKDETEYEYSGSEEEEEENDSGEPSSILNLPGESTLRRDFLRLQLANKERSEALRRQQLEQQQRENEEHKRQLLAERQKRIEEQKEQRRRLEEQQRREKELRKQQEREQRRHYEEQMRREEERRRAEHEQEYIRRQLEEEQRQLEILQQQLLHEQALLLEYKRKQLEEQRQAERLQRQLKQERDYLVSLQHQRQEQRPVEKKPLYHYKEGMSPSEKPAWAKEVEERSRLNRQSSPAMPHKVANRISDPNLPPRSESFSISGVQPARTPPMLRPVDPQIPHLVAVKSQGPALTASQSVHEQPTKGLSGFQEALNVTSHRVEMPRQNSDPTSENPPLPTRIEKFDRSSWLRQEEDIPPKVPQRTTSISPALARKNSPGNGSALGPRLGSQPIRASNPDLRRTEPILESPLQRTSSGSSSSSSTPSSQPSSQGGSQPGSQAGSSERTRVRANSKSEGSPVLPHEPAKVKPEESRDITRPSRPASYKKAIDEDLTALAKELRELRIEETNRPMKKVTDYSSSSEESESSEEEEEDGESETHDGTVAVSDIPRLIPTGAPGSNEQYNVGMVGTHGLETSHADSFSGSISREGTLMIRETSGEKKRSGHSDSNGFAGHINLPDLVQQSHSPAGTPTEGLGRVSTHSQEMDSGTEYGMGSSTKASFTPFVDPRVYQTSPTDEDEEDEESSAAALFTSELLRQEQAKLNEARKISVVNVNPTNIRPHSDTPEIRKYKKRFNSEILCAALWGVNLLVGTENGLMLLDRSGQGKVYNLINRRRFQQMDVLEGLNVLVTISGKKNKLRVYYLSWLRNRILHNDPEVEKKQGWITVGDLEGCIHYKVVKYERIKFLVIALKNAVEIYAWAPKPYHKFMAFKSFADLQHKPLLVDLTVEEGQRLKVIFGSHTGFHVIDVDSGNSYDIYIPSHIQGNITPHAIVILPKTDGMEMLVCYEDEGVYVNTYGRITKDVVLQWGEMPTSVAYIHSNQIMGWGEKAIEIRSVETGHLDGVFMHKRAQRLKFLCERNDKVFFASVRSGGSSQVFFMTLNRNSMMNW

[17] = target: Platelet-derived growth factor receptor beta (Homo sapiens) (UniProt P09619); assay: Binding affinity to wild-type human partial length PDGFRB (V582 to Y1009 residues) expressed in bacterial expression system assessed as residual binding level at 1 uM by Kinomescan method relative to control; how it was run: as §2
[18] = target: Cyclin-dependent kinase-like 2 (Homo sapiens) (UniProt Q92772); assay: Binding affinity to wild-type human partial length CDKL2 (M1 to D327 residues) expressed in bacterial expression system assessed as residual binding level at 1 uM by Kinomescan method relative to control
Sequence of Cyclin-dependent kinase-like 2 (Homo sapiens) (Q92772 whole entry, the tested form may be a part): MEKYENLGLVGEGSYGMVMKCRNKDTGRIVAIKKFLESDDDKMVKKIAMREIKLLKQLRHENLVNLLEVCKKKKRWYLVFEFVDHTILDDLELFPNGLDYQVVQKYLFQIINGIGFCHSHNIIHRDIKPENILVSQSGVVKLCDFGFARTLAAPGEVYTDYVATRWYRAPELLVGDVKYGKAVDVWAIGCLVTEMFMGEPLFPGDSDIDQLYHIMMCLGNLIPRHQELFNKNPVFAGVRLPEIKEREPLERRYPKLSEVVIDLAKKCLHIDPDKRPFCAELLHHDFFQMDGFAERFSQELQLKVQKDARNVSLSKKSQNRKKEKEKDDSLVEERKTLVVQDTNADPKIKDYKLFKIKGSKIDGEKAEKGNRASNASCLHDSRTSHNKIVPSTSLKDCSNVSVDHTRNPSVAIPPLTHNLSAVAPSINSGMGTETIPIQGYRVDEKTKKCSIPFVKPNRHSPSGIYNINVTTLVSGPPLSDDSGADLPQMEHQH

[19] = target: cAMP-dependent protein kinase catalytic subunit alpha (Homo sapiens) (UniProt P17612); assay: Binding affinity to wild-type human partial length PKAC-alpha (G10 to F351 residues) expressed in bacterial expression system assessed as residual binding level at 1 uM by Kinomescan method relative to control
[20] = target: Cyclin-dependent kinase-like 1 (Homo sapiens) (UniProt Q00532); assay: Binding affinity to wild-type human full length CDKL1 (M1 to I358 residues) expressed in mammalian expression system assessed as residual binding level at 1 uM by Kinomescan method relative to control; how it was run: as §3
[21] = system: Tyrosine-protein kinase ABL1 (Homo sapiens), P00519 [F317L]; assay: Binding affinity to human non-phosphorylated ABL1 F317L mutant (S229 to K512 residues) expressed in mammalian expression system assessed as residual binding level at 1 uM by Kinomescan method relative to control; how it was run: as §1

SMILES: C=CC(=O)Nc1ccccc1Nc1nc(Nc2ccc(N3CCN(C)CC3)cc2)ncc1C(=O)Nc1c(C)cccc1Cl
- Activity [1]: 100%
- Activity [2]: 100%
- Activity [3]: 86%
- Activity [4]: 100%
- Activity [5]: 70%
- Activity [6]: 100%
- Activity [7]: 100%
- Activity [8]: 69%
- Activity [9]: 100%
- Activity [10]: 100%
- Activity [11]: 100%
- Activity [12]: 83%
- Activity [13]: 90%
- Activity [14]: 100%
- Activity [15]: 69%
- Activity [16]: 100%
- Activity [17]: 29%
- Activity [18]: 100%
- Activity [19]: 100%
- Activity [20]: 72%
- Activity [21]: 0.9%
